Assay outcomes as filed in PubChem BioAssay.
A selection: hits, their analogues and other compounds. The true share with any hit is near 2.5%.
DENV2 CPE rescue – inhibitors of DENV2 cytopathic effect, primary screen, cell-based, plate reader, single concentration | DENV2-infected cells, cytopathic effect rescue | CPE inhibition, % at 9.99 µM | 350,000 compounds, 1.7% hits; in the data active = CPE inhibition above about 20%, passing the limit was not always enough; inconclusive = no clear call, values can overlap the other calls; tested in BHK-21 cells;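 note: 0% = median of neutral control wells and 100% = median of positive control wells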
SIRT5 inh – SIRT5 desuccinylase inhibitors, primary screen, biochemical, fluorescence imaging, single point, set 5; 330,000 compounds, 1.1% hits; Purified SirT5, succinyl-peptide AMC, trypsin-coupled fluorescence; NAD-dependent protein deacylase sirtuin-5, mitochondrial (Homo sapiens), Q9NXA8; inhibition, % at 15 µM; in the data active = inhibition above about 15%; inconclusive = no clear call, values can overlap the other calls
E-sel inducer – E-selectin induction in HUVECs, primary screen, imaging, HUVEC, immunofluorescence imaging, single point. activation, % at 7.58 µM. P16581. normalized: neutral wells 0, TNF-alpha wells 100. 260,000 compounds, 0.37% hits;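 active = mean E-selectin-positive cell signal at least 10% of the positive control, reached in at least 60% of replicates, without over 20% cell loss; inconclusive = no rule given, readout overlaps actives, possibly toxicity-flagged; inactive = the rest, including those meeting only one limit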
Target sequence (P16581 whole entry, looked up): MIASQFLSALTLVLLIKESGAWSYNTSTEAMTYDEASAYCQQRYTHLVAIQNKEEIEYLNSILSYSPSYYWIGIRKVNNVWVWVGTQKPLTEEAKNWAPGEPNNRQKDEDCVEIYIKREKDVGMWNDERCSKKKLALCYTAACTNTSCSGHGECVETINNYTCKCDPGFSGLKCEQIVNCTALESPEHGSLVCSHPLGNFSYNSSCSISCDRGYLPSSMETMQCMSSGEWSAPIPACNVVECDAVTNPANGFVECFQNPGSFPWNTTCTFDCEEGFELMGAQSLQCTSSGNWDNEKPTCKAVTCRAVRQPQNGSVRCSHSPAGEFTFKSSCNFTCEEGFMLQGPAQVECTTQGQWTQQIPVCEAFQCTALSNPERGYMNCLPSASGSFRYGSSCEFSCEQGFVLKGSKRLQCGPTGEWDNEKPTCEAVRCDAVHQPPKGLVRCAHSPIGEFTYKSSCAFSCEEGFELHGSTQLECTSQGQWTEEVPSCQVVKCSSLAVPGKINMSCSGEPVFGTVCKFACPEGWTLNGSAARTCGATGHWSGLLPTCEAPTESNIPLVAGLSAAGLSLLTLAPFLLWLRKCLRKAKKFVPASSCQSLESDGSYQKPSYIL
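assay system = HUVEC, human umbilical vein endothelial cells | input = 3,000 HUVEC seeded per well | medium = EGM-2 growth medium on 0.1% gelatin-coated wells | dosing = one compound dose added by pin transfer | signal = immunofluorescence imaging | read-out basis = % PE-positive cells | control set = TNF-alpha, DMSO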
ERAP1 HTS inh – human ERAP1 aminopeptidase inhibitors, primary screen, biochemical, single point, plate reader | recombinant ERAP1, Leu-AMC fluorescence, 60 min | inhibition, % at 10.7 µM | 340,000 compounds, 0.15% hits;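 active = mean replicate inhibition of at least 30%, or all replicates individually reaching that 30% level; inactive = mean below 30% and not every replicate reaching it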;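 note: 0% = neutral control wells and 100% = L-leucinethiol positive control wells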
PglD DTNB – C. jejuni PglD acetyltransferase inhibitors, primary screen, biochemical, DTNB colorimetric, single point. inhibition, % at 12.5 µM. AID 602405, 2012. 360,000 compounds, 0.098% hits. purified PglD enzyme, DTNB colorimetric CoA detection. UDP-N-acetylbacillosamine N-acetyltransferase PglD (Campylobacter jejuni); in the data active = inhibition above about 16%, passing the limit was not always enough; inconclusive = no clear call, values can overlap the other calls
The depositor's hits bear a star; ? = inconclusive; . = not tested or not shown.

SMILES | DENV2 CPE rescue | SIRT5 inh | E-sel inducer | ERAP1 HTS inh | PglD DTNB
O=C(C[C@H]1C[C@@H]2c3cc(NC(=O)C4CCOCC4)ccc3O[C@@H]2[C@H](CO)O1)NC1CCCCC1 | -5.4 | -7.6 | 0.1 | -1.0 | 1.7
COc1ccc(S(=O)(=O)N2CCCCN3[C@H](C2)[C@@H](c2ccc(C#CC(C)C)cc2)[C@@H]3CO)cc1 | -24.8 | 16.5* | -0.5 | -0.9 | -2.4
O=C(NNC1=NS(=O)(=O)c2ccccc21)C1CC(=O)N(c2ccccc2)C1 (stereo not drawn) | 3.5 | 0.5 | . | 0.7 | .
COc1ccc(-c2ccc([C@H]3[C@H](CO)N4CCCCN(CC5CCOCC5)C[C@@H]34)cc2)cc1 | ? | 3.0 | -0.1 | -2.0 | -5.7
Cc1nc(C(=O)NC2CCOCC2)sc1C1(C)CC(c2cccc([N+](=O)[O-])c2)=NO1 (stereo not drawn) | 43.8* | -0.1 | -0.3 | 0.0 | -5.8
CC(C)NC(=O)N(C)C[C@@H]1Oc2c(cccc2N(C)C)C(=O)N([C@H](C)CO)C[C@H]1C | 27.3* | -0.1 | -1.6 | 3.4 | -1.5
C[C@@H]1CN([C@H](C)CO)C(=O)Cc2cc(NC(=O)Cc3ccccc3)ccc2O[C@H]1CN(C)Cc1ccc(Cl)c(Cl)c1 | 27.5* | -5.5 | -1.3 | 0.1 | -4.4
Cc1ccc(C(NC(=O)Nc2ccccn2)C(Cl)(Cl)Cl)cc1F (stereo not drawn) | -0.6 | -8.5 | 41.6* | 0.9 | .
COc1ccc2c3c(n(C)c2c1)[C@@H](CO)N(S(C)(=O)=O)CC31CCN(C(=O)C2CC2)CC1 | 7.4 | . | -0.1 | 0.3 | .
CC(C)C[C@@H](CNCC(=O)[C@H](CC(C)C)NC(=O)c1[nH]cnc1C(=O)N[C@@H](C)CN)NC(=O)c1nc[nH]c1C(=O)N[C@@H](CC(=O)O)C(=O)O | 86.9* | . | 0.3 | . | -9.2
COc1ccc(S(=O)(=O)CCc2nnc(NC(=O)c3ccc(F)cc3)s2)cc1 | -2.4 | -3.4 | . | -1.6 | -0.4
CC(=O)N/C(=C/c1cccnc1)C(=O)Nc1ccc(Cl)cc1 | 12.9 | . | -0.1 | -3.2 | 3.1
Cc1ccc(S(=O)(=O)Nc2ccc3c(c2)C(=O)N([C@@H](C)CO)C[C@@H](C)[C@@H](CN(C)C(=O)Nc2cccc4ccccc24)OCCCC[C@H](C)O3)cc1 | 3.9 | -1.3 | 1.1 | -1.7 | -1.1
O=C(Cc1ccccc1)c1ccc(Cl)cc1 | 0.4 | 2.8 | . | . | .
CC(C)c1ccc(OC(=O)c2ccc3c(=O)n4c(nc3c2)CCC4)cc1 | -2.7 | 3.4 | . | 77.8* | -2.0
COc1ccc(-c2ccc(C(=O)NCC(C)C)c3occc23)c(C)c1 | -1.9 | . | 0.3 | 0.8 | -2.6
CC(C)CC#Cc1ccc2c(c1)O[C@@H](CN(C)S(=O)(=O)c1cccc(F)c1)[C@@H](C)CN([C@@H](C)CO)S2(=O)=O | 9.4 | 19.6* | . | -2.4 | -2.2
COc1ccc(S(=O)(=O)N2CCCCN3[C@H](CO)[C@H](c4ccc(C#CCC(C)C)cc4)[C@H]3C2)cc1 | . | . | -0.6 | . | 0.0
O=C(CN1CCOCC1)NCC[C@H]1CC[C@H](NC(=O)Nc2ccc(F)cc2)[C@H](CO)O1 | -8.1 | 3.7 | 0.0 | -1.6 | 2.1
O=C(C1CCOCC1)N1CC(=O)N2[C@H](C1)[C@@H](c1ccc(C#CC3CCCC3)cc1)[C@@H]2CO | 6.8 | 4.8 | -0.6 | -1.5 | .
CCOc1ncccc1C(=O)OCC(=O)NCc1ccc(C(=O)OC)cc1 | 67.3* | 0.7 | -0.3 | 0.2 | -0.2
COc1ccc2c3c([nH]c2c1)[C@H](CO)N(Cc1ccccc1)CC31CN(S(=O)(=O)c2ccc(C)cc2)C1 | 36.2* | 7.8 | 0.9 | -6.1 | .
CC1CCC(CN2C(Nc3ccccc3)=NC[C@@H]2C)CC1 (stereo partly drawn) | 40.1* | 3.0 | 0.0 | 0.2 | -0.5
COc1ccc(NC(=O)Nc2ccc3c(c2)C(=O)N([C@@H](C)CO)C[C@@H](C)[C@H](CN(C)C(=O)Nc2ccc(F)cc2)O3)cc1 | 20.6* | 6.6 | -0.2 | -3.4 | 0.1
CCOC(=O)CSC1=C(C#N)C(c2ccc(C)s2)CC(=O)N1 (stereo not drawn) | -3.1 | -3.8 | . | -1.1 | -4.4
SMILES | DENV2 CPE rescue | SIRT5 inh | E-sel inducer | ERAP1 HTS inh | PglD DTNB
O=C(Nc1cccc([N+](=O)[O-])c1)N1CCCc2ccccc21 | -11.4 | 0.4 | -0.1 | -3.6 | -1.0
C[C@H](O)CC(=O)O | 1.2 | 7.7 | -0.1 | 0.8 | 4.9
Cn1cc(-c2cnc3c(NC=O)cc(-c4cccc(C(F)(F)F)c4)cn23)cn1 | 27.0* | -2.2 | -0.3 | -0.2 | 2.2
CC(=O)N1CC(=O)N2[C@H](CO)[C@@H](c3ccc(C#Cc4cccnc4)cc3)[C@@H]2C1 | 26.5* | -2.2 | -0.3 | -0.5 | .
O=C(C1CCOCC1)N1CC(=O)N2[C@H](CO)[C@@H](c3ccc(-c4ccccc4F)cc3)[C@@H]2C1 | -4.1 | -1.8 | 0.0 | -1.1 | .
O=C(N/N=C/c1ccc([N+](=O)[O-])cc1)c1cccnc1 | -3.6 | 1.2 | . | -5.9 | 10.3
O=C(NCc1ccccc1)C(c1cccnc1)N(C(=O)c1ccccn1)c1ccccc1F (stereo not drawn) | 7.7 | -6.2 | -0.1 | 0.0 | 7.7
CC(C)NC(=O)N(C)C[C@H]1Oc2c(cccc2N(C)C)C(=O)N([C@@H](C)CO)C[C@H]1C | 21.8* | 1.0 | 2.1 | 5.2 | 2.6
Cc1ccccc1S(=O)(=O)N1CCCCN2[C@H](CO)[C@@H](c3ccc(-c4ccccc4)cc3)[C@H]2C1 | -1.6 | 18.9* | . | -0.8 | 2.7
C[C@@H]1CN([C@@H](C)CO)C(=O)c2cc(C#CC3CCCCC3)cnc2O[C@@H]1CN(C)S(=O)(=O)c1ccccc1 | 5.7 | 15.6* | -0.1 | -1.6 | 4.7
Cc1cc2oc(=O)ccc2cc1[N+](=O)[O-] | 5.0 | . | . | -0.5 | 0.5
O=C(NCCc1ccccc1)c1c[nH]c2ccccc2c1=O | 0.2 | -4.4 | 0.0 | 4.8 | 1.5
CCCCCCSc1cc(-c2nc3cnccn3c2NCCCC)ccc1OC | . | 26.5* | . | -7.1 | -3.6
CC1=C(C(=O)OC2CCCC2)C(c2coc3ccc(C)cc3c2=O)C2=C(CCCC2=O)N1 (stereo not drawn) | 9.6 | -1.7 | . | 0.8 | -3.9
COc1ccccc1C(=O)N1[C@@H](C(C)C)COc2cc(Br)ccc2S1(=O)=O | 77.5* | 2.5 | -0.2 | -1.7 | 2.2
COc1ccc2c3c([nH]c2c1)[C@@H](CO)N(Cc1ccccc1)CC31CN(S(=O)(=O)c2ccc(C)cc2)C1 | 20.3* | -0.3 | 0.3 | -3.5 | .
CN(C(=O)CSc1ccc(S(=O)(=O)N2CCCCC2)cn1)c1ccccc1 | -6.3 | 0.5 | 0.1 | 1.1 | 3.0
CNC(=O)c1[nH]cnc1C(=O)Nc1ccc(Cl)cc1 | 41.2* | 1.0 | -0.1 | 2.3 | -4.2
